The values that follow come from ChEMBL document CHEMBL4138162, “Design and synthesis of small molecule agonists of EphA2 receptor” (Eur J Med Chem, 2018).

Activity calls are given as the source filed them. The calls are words filed in the database; no cut-off is given here.

Sequence of Ephrin type-A receptor 2 (Homo sapiens) (P29317 whole entry): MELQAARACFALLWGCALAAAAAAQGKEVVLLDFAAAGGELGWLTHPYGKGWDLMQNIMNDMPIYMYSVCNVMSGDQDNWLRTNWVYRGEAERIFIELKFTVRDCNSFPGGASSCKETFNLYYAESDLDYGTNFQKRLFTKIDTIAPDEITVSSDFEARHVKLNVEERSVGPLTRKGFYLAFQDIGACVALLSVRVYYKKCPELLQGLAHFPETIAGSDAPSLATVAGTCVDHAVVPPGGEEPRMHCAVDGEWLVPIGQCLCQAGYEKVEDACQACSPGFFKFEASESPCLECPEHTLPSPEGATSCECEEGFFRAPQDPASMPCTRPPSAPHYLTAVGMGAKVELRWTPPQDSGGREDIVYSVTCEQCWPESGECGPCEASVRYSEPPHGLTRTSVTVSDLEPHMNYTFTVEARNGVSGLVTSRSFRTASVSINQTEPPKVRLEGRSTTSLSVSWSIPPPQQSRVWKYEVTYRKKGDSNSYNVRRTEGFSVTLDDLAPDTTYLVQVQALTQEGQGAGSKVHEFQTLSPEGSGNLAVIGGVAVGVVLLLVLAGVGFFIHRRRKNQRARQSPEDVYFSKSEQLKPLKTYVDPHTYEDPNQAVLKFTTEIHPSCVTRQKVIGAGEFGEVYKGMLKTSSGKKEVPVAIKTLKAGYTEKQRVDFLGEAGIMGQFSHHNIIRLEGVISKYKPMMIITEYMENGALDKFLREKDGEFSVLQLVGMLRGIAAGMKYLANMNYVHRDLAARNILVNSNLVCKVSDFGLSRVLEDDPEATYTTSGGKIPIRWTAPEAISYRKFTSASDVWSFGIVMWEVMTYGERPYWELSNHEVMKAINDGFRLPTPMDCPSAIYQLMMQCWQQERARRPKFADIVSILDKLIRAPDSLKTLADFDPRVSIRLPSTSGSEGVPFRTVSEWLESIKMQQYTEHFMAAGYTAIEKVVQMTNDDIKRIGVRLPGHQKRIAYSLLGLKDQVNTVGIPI

The target of the first test is Ephrin type-A receptor 2 (Homo sapiens) (UniProt P29317). Briefly: Binding affinity to EphA2 in human MDA-MB-231 cells assessed as induction of EphA2 receptor internalization at 50 uM after 1 hr by immunofluorescence microscopy. It is filed as cell-based. In a few lines:
(§1)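 MDA-MB-231 cells on fibronectin-coated coverslips, 24–48 h after seeding, treated 1 h with compound (0.4–50 µM) in 0.5% DMSO. Cells were then PFA-fixed on ice, permeabilized with NP-40 and immunostained with anti-EphA2 (D7) plus Alexa Fluor 488 secondary, with DAPI counterstain. Surface versus intracellular EphA2 was judged by fluorescence microscopy. Three independent repeats.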
`COc1cc2nc(N3CCN(C(=O)C4COc5ccccc5O4)CC3)nc(N)c2cc1OC` (centres undefined): the result was Active.

The next test has the same target. Put plainly: Agonist activity against EphA2 (unknown origin) overexpressed in MDA-MB-231-A2 cells assessed as increase in phosphorylated EphA2 levels at 2 to 50 uM after 30 mins by immunoprecipitation and immunoblot assay relative to 50 uM doxazosin. The format is cell-based. In a few lines:
(§2)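 MDA-MB-231 cells stably overexpressing EphA2 (kept in 1 µg/ml puromycin) were plated at 100,000 cells/well, grown 24 h, then treated 30 min with compound (2, 10, 50 µM; DMSO stock at 200× final, 0.5% DMSO vehicle). Lysates in modified RIPA were immunoprecipitated with ephrin-A1-Fc on Protein G beads. Blots were probed for pEphA/B and EphA2, and pEphA2/total EphA2 was quantified by band densitometry.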
For `COc1cc2nc(N3CCN(C(=O)C(C)c4ccccc4)CC3)nc(N)c2cc1OC` (centres undefined), the result was Active.

On to `COc1cc2nc(N3CCN(C(=O)c4ccc5ccccc5c4)CC3)nc(N)c2cc1OC`, for which the result was Active.

Regarding `COc1cc2nc(N3CCN(C(=O)c4ccc(I)cc4)CC3)nc(N)c2cc1OC`, the result was Active.

Regarding `COc1cc2nc(N3CCN(C(=O)c4ccccn4)CC3)nc(N)c2cc1OC`, the result was inactive.

`COc1cc2nc(N3CCN(C(=O)Cc4ccc(OCc5ccccc5)cc4)CC3)nc(N3CCCC3)c2cc1OC`: the outcome was inactive.

As for `CCC(=O)N1CCN(c2nc(N)c3cc(OC)c(OC)cc3n2)CC1`, the outcome was inactive.

Turning to `COc1cc2nc(N3CCN(C(=O)c4ccc(Br)cc4)CC3)nc(N)c2cc1OC`, the outcome was Active.

As to `CCCC(=O)N1CCN(c2nc(N)c3cc(OC)c(OC)cc3n2)CC1`, the result was inactive.

For `COc1cccc(CC(=O)N2CCN(c3nc(N)c4cc(OC)c(OC)cc4n3)CC2)c1`, the outcome was Active.

For the compound `COc1ccc(CC(=O)N2CCN(c3nc(N)c4cc(OC)c(OC)cc4n3)CC2)cc1`, the outcome was Active.

`COc1cc2nc(N3CCN(C(=O)Cc4ccc(OCc5ccccc5)cc4)CC3)nc(N)c2cc1OC`: the result was Active.

For `COc1cc2nc(N3CCN(C(=O)CCCCC(=O)N4CCN(c5nc(N)c6cc(OC)c(OC)cc6n5)CC4)CC3)nc(N)c2cc1OC`, the outcome was inactive.

As for `COc1ccc(C(=O)N2CCN(c3nc(N)c4cc(OC)c(OC)cc4n3)CC2)cc1`, the outcome was inactive.

As for `COc1ccc(C(=O)N2CCN(C(=O)c3ccc(OC)cc3)CC2)cc1`, the outcome was inactive.

Take `COc1cc2nc(N3CCN(C(C)=O)CC3)nc(N)c2cc1OC`: the result was inactive.

In the case of `COc1cc2nc(N3CCN(C(=O)c4cccs4)CC3)nc(N)c2cc1OC`, the outcome was inactive.

Take `COc1cc2nc(N3CCN(C(=O)Cc4ccc(OCc5ccccc5)cc4)CC3)nc(NC(C)=O)c2cc1OC`: the result was inactive.

For the compound `COc1cc2nc(N3CCN(C(=O)C4COc5ccccc5O4)CC3)nc(NC(C)=O)c2cc1OC` (centres undefined), the result was inactive.

Regarding `CSc1ccc(C(=O)N2CCN(C(=O)c3ccc(SC)cc3)CC2)cc1`, the outcome was inactive.

For `COc1cc2nc(N3CCN(C(=O)c4ccco4)CC3)nc(N)c2cc1OC`, the result was inactive.

With `COc1cc2nc(N3CCN(C(=O)c4ccc(Cl)c([N+](=O)[O-])c4)CC3)nc(N)c2cc1OC`, the result was inactive.

Regarding `COc1cc2nc(N3CCN(C(=O)Cc4ccc(OCc5ccccc5)cc4)CC3)nc(N3CCCCC3)c2cc1OC`, the outcome was inactive.

As for `COc1cc2nc(N3CCN(C(=O)Cc4ccc5ccccc5c4)CC3)nc(N)c2cc1OC`, the result was Active.

As for `COc1cc2nc(N3CCN(C(=O)c4ccno4)CC3)nc(N)c2cc1OC`, the result was inactive.

For `COc1cc2nc(N3CCN(C(=O)CCCCCCCCCCC(=O)N4CCN(c5nc(N)c6cc(OC)c(OC)cc6n5)CC4)CC3)nc(N)c2cc1OC`, the result was Active.

Turning to `COc1cc2nc(N3CCN(C(=O)Cc4ccccc4)CC3)nc(N)c2cc1OC`, the outcome was Active.

As for `CCc1ccc(C(=O)N2CCN(c3nc(N)c4cc(OC)c(OC)cc4n3)CC2)cc1`, the result was Active.

Consider `COc1cc2nc(N3CCN(C(=O)c4ccc(-c5ccccc5)cc4)CC3)nc(N)c2cc1OC`, for which the result was Active.

Take `CCCCCC(=O)N1CCN(c2nc(N)c3cc(OC)c(OC)cc3n2)CC1`: the outcome was inactive.

`COc1cc2nc(N3CCN(C(=O)c4ccncc4)CC3)nc(N)c2cc1OC`: the outcome was inactive.

Consider `CCOc1cc2nc(N3CCN(C(=O)Cc4ccc(OCc5ccccc5)cc4)CC3)nc(N)c2cc1OCC`, for which the result was inactive.

For `COc1cc2nc(N3CCN(C(=O)c4ccc5c(c4)OCO5)CC3)nc(N)c2cc1OC`, the outcome was Active.

Take `COc1cc2nc(N3CCN(C(=O)C4CCCCC4)CC3)nc(N)c2cc1OC`: the result was inactive.

The next test relates to MDA-MB-231. Briefly: Anticlonogenic activity against human MDA-MB-231 cells up to 10 uM after 14 days by crystal violet staining-based assay. The format is functional, cell-based. In a few lines:
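Parental MDA-MB-231 cells, 1000/well, cultured 24 h, then exposed to 0, 0.08, 0.4, 2 or 10 µM compound in 0.5% DMSO for 14 days. Colonies were fixed in 4% paraformaldehyde, rinsed in 20% methanol and stained with 0.5% crystal violet. Three independent experiments.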
Take `COc1cc2nc(N3CCN(C(=O)Cc4ccc(OCc5ccccc5)cc4)CC3)nc(N)c2cc1OC`: the outcome was Active.

In the case of `COc1cc2nc(N3CCN(C(=O)CCCCCCCCCCC(=O)N4CCN(c5nc(N)c6cc(OC)c(OC)cc6n5)CC4)CC3)nc(N)c2cc1OC`, the result was Active.

Take `CCCCCC(=O)N1CCN(c2nc(N)c3cc(OC)c(OC)cc3n2)CC1`: the result was Active.

A further test concerns the target Ephrin type-A receptor 2 (Homo sapiens) (UniProt P29317). Put plainly: Agonist activity against EphA2 (unknown origin) overexpressed in MDA-MB-231-A2 cells assessed as increase in phosphorylated EphA2 levels at 50 uM after 30 mins by immunoprecipitation and immunoblot assay. It is filed as cell-based. Put shortly:
as §2
(A western blot detects proteins with antibodies after separation by electrophoresis.)
As to `COc1cc2nc(N3CCN(C(=O)CCCCCCCCCCC(=O)N4CCN(c5nc(N)c6cc(OC)c(OC)cc6n5)CC4)CC3)nc(N)c2cc1OC`, the outcome was Active.

For a further test the target is unchanged. Put plainly: Binding affinity to EphA2 in human MDA-MB-231 cells assessed as induction of EphA2 receptor internalization at 0.4 uM after 1 hr by immunofluorescence microscopy. The format is cell-based. Put shortly: as §1
For `COc1cc2nc(N3CCN(C(=O)CCCCCCCCCCC(=O)N4CCN(c5nc(N)c6cc(OC)c(OC)cc6n5)CC4)CC3)nc(N)c2cc1OC`, the outcome was Active.
